≈ marks a conversion by molar mass, not a printed value.
Columns and labels:
Assay type in all cases: functional
Enterococcus faecalis [1] = assay: Antibacterial activity against Enterococcus faecalis 14-2 after 18 to 24 hrs
Procedure, shortened: (§1)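 MIC by standard NCCLS reference procedure (M100-S11); lowest concentration of compound inhibiting visible bacterial growth after incubation at 35 °C for 18–24 h, read as complete inhibition of growth. Ciprofloxacin, levofloxacin and moxifloxacin run alongside as reference agents.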

Enterococcus faecium [2] = assay: Antibacterial activity against Enterococcus faecium 14-1 after 18 to 24 hrs; procedure, shortened: as §1
Enterococcus faecium [3] = assay: Antibacterial activity against Enterococcus faecium 14-2 after 18 to 24 hrs; procedure, shortened: as §1
Enterococcus faecium [4] = assay: Antibacterial activity against Enterococcus faecium 14-5 after 18 to 24 hrs; procedure, shortened: as §1
Enterococcus faecium [5] = assay: Antibacterial activity against Enterococcus faecium 14-6 after 18 to 24 hrs; procedure, shortened: as §1
[6] = system: Mycobacterium tuberculosis; assay: Antimycobacterial activity against Mycobacterium tuberculosis H37Rv ATCC 27294 by alamar blue assay
Procedure, shortened: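 Microplate Alamar Blue Assay; MIC is the lowest concentration giving ≥90% reduction in fluorescence relative to the mean of replicate bacterium-only controls. MDR strain 6133 is resistant to isoniazid and rifampicin.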

Escherichia coli [7] = assay: Antibacterial activity against Escherichia coli ATCC 25922 after 18 to 24 hrs; procedure, shortened: as §1
Escherichia coli [8] = assay: Antibacterial activity against ESBL-positive Escherichia coli 14-1 after 18 to 24 hrs; procedure, shortened: as §1
Escherichia coli [9] = assay: Antibacterial activity against ESBL-positive Escherichia coli 14-2 after 18 to 24 hrs; procedure, shortened: as §1
Escherichia coli [10] = assay: Antibacterial activity against Escherichia coli 14-1 after 18 to 24 hrs; procedure, shortened: as §1
Escherichia coli [11] = assay: Antibacterial activity against Escherichia coli 14-2 after 18 to 24 hrs; procedure, shortened: as §1
Klebsiella pneumoniae [12] = assay: Antibacterial activity against ESBL-positive Klebsiella pneumoniae 14-17 after 18 to 24 hrs; procedure, shortened: as §1
Klebsiella pneumoniae [13] = assay: Antibacterial activity against ESBL-positive Klebsiella pneumoniae 14-18 after 18 to 24 hrs; procedure, shortened: as §1
Klebsiella pneumoniae [14] = assay: Antibacterial activity against ESBL-positive Klebsiella pneumoniae 14-19 after 18 to 24 hrs; procedure, shortened: as §1
Klebsiella pneumoniae [15] = assay: Antibacterial activity against Klebsiella pneumoniae 14-1 after 18 to 24 hrs; procedure, shortened: as §1
Klebsiella pneumoniae [16] = assay: Antibacterial activity against Klebsiella pneumoniae 14-2 after 18 to 24 hrs; procedure, shortened: as §1
Klebsiella pneumoniae [17] = assay: Antibacterial activity against Klebsiella pneumoniae 14-3 after 18 to 24 hrs; procedure, shortened: as §1
Klebsiella pneumoniae [18] = assay: Antibacterial activity against Klebsiella pneumoniae 14-4 after 18 to 24 hrs; procedure, shortened: as §1
Pseudomonas aeruginosa [19] = assay: Antibacterial activity against Pseudomonas aeruginosa ATCC 27853 after 18 to 24 hrs; procedure, shortened: as §1
Pseudomonas aeruginosa [20] = assay: Antibacterial activity against Pseudomonas aeruginosa 14-9 after 18 to 24 hrs; procedure, shortened: as §1
Pseudomonas aeruginosa [21] = assay: Antibacterial activity against Pseudomonas aeruginosa 14-14 after 18 to 24 hrs; procedure, shortened: as §1
Pseudomonas aeruginosa [22] = assay: Antibacterial activity against Pseudomonas aeruginosa 14-15 after 18 to 24 hrs; procedure, shortened: as §1
Pseudomonas aeruginosa [23] = assay: Antibacterial activity against Pseudomonas aeruginosa 14-16 after 18 to 24 hrs; procedure, shortened: as §1
Pseudomonas aeruginosa [24] = assay: Antibacterial activity against Pseudomonas aeruginosa 14-19 after 18 to 24 hrs; procedure, shortened: as §1
Staphylococcus aureus [25] = assay: Antibacterial activity against Staphylococcus aureus CMCC 26003 after 18 to 24 hrs; procedure, shortened: as §1
Staphylococcus aureus [26] = assay: Antibacterial activity against methicillin-sensitive Staphylococcus aureus 14-1 after 18 to 24 hrs; procedure, shortened: as §1
Staphylococcus aureus [27] = assay: Antibacterial activity against methicillin-sensitive Staphylococcus aureus 14-2 after 18 to 24 hrs; procedure, shortened: as §1
Staphylococcus aureus [28] = assay: Antibacterial activity against methicillin-sensitive Staphylococcus aureus 14-3 after 18 to 24 hrs; procedure, shortened: as §1
Staphylococcus aureus [29] = assay: Antibacterial activity against methicillin-sensitive Staphylococcus aureus 14-4 after 18 to 24 hrs; procedure, shortened: as §1
Staphylococcus aureus [30] = assay: Antibacterial activity against methicillin-resistant Staphylococcus aureus 14-4 after 18 to 24 hrs
Staphylococcus aureus [31] = assay: Antibacterial activity against methicillin-resistant Staphylococcus aureus 14-5 after 18 to 24 hrs
[32] = system: Staphylococcus epidermidis; assay: Antibacterial activity against methicillin-sensitive Staphylococcus epidermidis 14-2 after 18 to 24 hrs; procedure, shortened: as §1
[33] = system: Staphylococcus epidermidis; assay: Antibacterial activity against methicillin-resistant Staphylococcus epidermidis 14-21 after 18 to 24 hrs
[34] = system: Staphylococcus epidermidis; assay: Antibacterial activity against methicillin-resistant Staphylococcus epidermidis 14-22 after 18 to 24 hrs
[35] = system: Staphylococcus epidermidis; assay: Antibacterial activity against methicillin-resistant Staphylococcus epidermidis 14-37 after 18 to 24 hrs
[36] = system: Staphylococcus epidermidis; assay: Antibacterial activity against methicillin-resistant Staphylococcus epidermidis 14-39 after 18 to 24 hrs
Streptococcus pneumoniae = assay: Antibacterial activity against Streptococcus pneumoniae ATCC 19615 after 18 to 24 hrs; procedure, shortened: as §1
Enterococcus faecalis [37] = assay: Antibacterial activity against Enterococcus faecalis 14-1 after 18 to 24 hrs; procedure, shortened: as §1

SMILES | MIC (Enterococcus faecalis [1]) [µg/mL] | MIC (Enterococcus faecium [2]) [µg/mL] | MIC (Enterococcus faecium [3]) [µg/mL] | MIC (Enterococcus faecium [4]) [µg/mL] | MIC (Enterococcus faecium [5]) [µg/mL] | MIC90 [6] [µg/mL] | MIC (Escherichia coli [7]) [µg/mL] | MIC (Escherichia coli [8]) [µg/mL] | MIC (Escherichia coli [9]) [µg/mL] | MIC (Escherichia coli [10]) [µg/mL] | MIC (Escherichia coli [11]) [µg/mL] | MIC (Klebsiella pneumoniae [12]) [µg/mL] | MIC (Klebsiella pneumoniae [13]) [µg/mL] | MIC (Klebsiella pneumoniae [14]) [µg/mL] | MIC (Klebsiella pneumoniae [15]) [µg/mL] | MIC (Klebsiella pneumoniae [16]) [µg/mL] | MIC (Klebsiella pneumoniae [17]) [µg/mL] | MIC (Klebsiella pneumoniae [18]) [µg/mL] | MIC (Pseudomonas aeruginosa [19]) [µg/mL] | MIC (Pseudomonas aeruginosa [20]) [µg/mL] | other results
NCC1CN(c2nc3c(cc2F)c(=O)c(C(=O)O)cn3[C@@H]2C[C@@H]2F)C/C1=N\OCc1ccc(F)cc1 (stereo partly specified) | < 0.008 | 1 (≈ 1.99 µM) | 2 (≈ 3.99 µM) | 8 (≈ 16 µM) | 8 (≈ 16 µM) | < 0.25 | < 0.008 | 8 (≈ 16 µM) | 64 (≈ 128 µM) | 64 (≈ 128 µM) | 64 (≈ 128 µM) | 8 (≈ 16 µM) | 16 (≈ 31.9 µM) | 64 (≈ 128 µM) | 64 (≈ 128 µM) | > 128 | 64 (≈ 128 µM) | 128 (≈ 255 µM) | 4 (≈ 7.98 µM) | 8 (≈ 16 µM) | MIC (Pseudomonas aeruginosa [21]): 16 µg/mL (≈ 31.9 µM); MIC (Pseudomonas aeruginosa [22]): 16 µg/mL (≈ 31.9 µM); MIC (Pseudomonas aeruginosa [23]): 16 µg/mL (≈ 31.9 µM); MIC (Pseudomonas aeruginosa [24]): 16 µg/mL (≈ 31.9 µM); MIC (Staphylococcus aureus [25]): < 0.008 µg/mL; MIC (Staphylococcus aureus [26]): 4 µg/mL (≈ 7.98 µM); MIC (Staphylococcus aureus [27]): < 0.008 µg/mL; MIC (Staphylococcus aureus [28]): < 0.008 µg/mL; MIC (Staphylococcus aureus [29]): < 0.008 µg/mL; MIC (Staphylococcus aureus [30]): 32 µg/mL (≈ 63.8 µM); MIC (Staphylococcus aureus [31]): 16 µg/mL (≈ 31.9 µM); MIC [32]: 64 µg/mL (≈ 128 µM); MIC [33]: 8 µg/mL (≈ 16 µM); MIC [34]: 8 µg/mL (≈ 16 µM); MIC [35]: 8 µg/mL (≈ 16 µM); MIC [36]: 16 µg/mL (≈ 31.9 µM); MIC (Streptococcus pneumoniae): 0.03 µg/mL (≈ 0.0598 µM); MIC (Enterococcus faecalis [37]): 64 µg/mL (≈ 128 µM)
NCC1CN(c2nc3c(cc2F)c(=O)c(C(=O)O)cn3[C@@H]2C[C@@H]2F)C/C1=N\OCc1ccc(Cl)cc1 (stereo partly specified) | 0.125 (≈ 0.241 µM) | 2 (≈ 3.86 µM) | 2 (≈ 3.86 µM) | 4 (≈ 7.72 µM) | 8 (≈ 15.4 µM) | 0.342 (≈ 0.66 µM) | 0.125 (≈ 0.241 µM) | 4 (≈ 7.72 µM) | 32 (≈ 61.8 µM) | 32 (≈ 61.8 µM) | 32 (≈ 61.8 µM) | 8 (≈ 15.4 µM) | 8 (≈ 15.4 µM) | 64 (≈ 124 µM) | 128 (≈ 247 µM) | 128 (≈ 247 µM) | 64 (≈ 124 µM) | 128 (≈ 247 µM) | 4 (≈ 7.72 µM) | 4 (≈ 7.72 µM) | MIC (Pseudomonas aeruginosa [21]): 8 µg/mL (≈ 15.4 µM); MIC (Pseudomonas aeruginosa [22]): 8 µg/mL (≈ 15.4 µM); MIC (Pseudomonas aeruginosa [23]): 8 µg/mL (≈ 15.4 µM); MIC (Pseudomonas aeruginosa [24]): 8 µg/mL (≈ 15.4 µM); MIC (Staphylococcus aureus [25]): < 0.008 µg/mL; MIC (Staphylococcus aureus [26]): 2 µg/mL (≈ 3.86 µM); MIC (Staphylococcus aureus [27]): < 0.008 µg/mL; MIC (Staphylococcus aureus [28]): 0.015 µg/mL (≈ 0.029 µM); MIC (Staphylococcus aureus [29]): 0.03 µg/mL (≈ 0.0579 µM); MIC (Staphylococcus aureus [30]): 16 µg/mL (≈ 30.9 µM); MIC (Staphylococcus aureus [31]): 32 µg/mL (≈ 61.8 µM); MIC [32]: 16 µg/mL (≈ 30.9 µM); MIC [33]: 4 µg/mL (≈ 7.72 µM); MIC [34]: 4 µg/mL (≈ 7.72 µM); MIC [35]: 8 µg/mL (≈ 15.4 µM); MIC [36]: 8 µg/mL (≈ 15.4 µM); MIC (Streptococcus pneumoniae): 0.015 µg/mL (≈ 0.029 µM); MIC (Enterococcus faecalis [37]): 32 µg/mL (≈ 61.8 µM)

From ChEMBL document CHEMBL3632558, “Synthesis, antimycobacterial and antibacterial activity of l-[(1R,2S)-2-fluorocyclopropyl]naphthyridone derivatives containing an oxime-functionalized pyrrolidine moiety” (2015)
